From ChEMBL document CHEMBL4689842, “EUbOPEN Chemogenomics Library wave 1” (2021)

Test system: Fibroblast
Experiment: Multiplex assay against human fibroblast
Format: toxicity, cell-based
Summary of the method: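 Tubulin, mitochondrial-mass and membrane-permeability phenotypes are per cents of healthy-nucleus cells. Cells were gated by CellPathfinder machine learning into Hoechst high-intensity objects or normal cells, normal cells into healthy, pyknosed or fragmented nuclei, and pyknosed cells into mitotic or apoptotic. Before that, live cells stained at seeding with Hoechst33342, BioTracker Green Microtubule Cytoskeleton Dye, MitoTracker Red and Annexin V Alexa Fluor 680 were imaged on a CQ1 microscope at 37°C and 5% CO2 after compound addition.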

[1] = 12 h, 1 µM, compound concentration 1 uM, replicate 1
[2] = 12 h, 1 µM, compound concentration 1 uM, replicate 2
[3] = 12 h, 10 µM, compound concentration 10 uM, replicate 1
[4] = 12 h, 10 µM, compound concentration 10 uM, replicate 2
[5] = 24 h, 1 µM, compound concentration 1 uM, replicate 1
[6] = 24 h, 1 µM, compound concentration 1 uM, replicate 2
[7] = 24 h, 10 µM, compound concentration 10 uM, replicate 1
[8] = 24 h, 10 µM, compound concentration 10 uM, replicate 2
[9] = 48 h, 1 µM, compound concentration 1 uM, replicate 1
[10] = 48 h, 1 µM, compound concentration 1 uM, replicate 2
[11] = 48 h, 10 µM, compound concentration 10 uM, replicate 1
[12] = 48 h, 10 µM, compound concentration 10 uM, replicate 2

CCN(CC)CCCCNc1ncc2cc(-c3cc(OC)cc(OC)c3)c(NC(=O)NC(C)(C)C)nc2n1 [PD-173074]
Population Apoptotic (%) [1]: 61%
Population Fragmented Nuclei (%) [1]: 20%
Population Hoechst High Intensity Objects (%) [1]: 70%
Population Membrane Permeable-Phenotype (%) [1]: 2%
Population Mitotic Cells (%) [1]: 38%
Population Normal (%) [1]: 29%
Population Pyknosed Nuclei (%) [1]: 63%
Population Tubulin-Different-Phenotype (%) [1]: 8%
Total Cell Count [1]: 749
Population Apoptotic (%) [2]: 67%
Population Fragmented Nuclei (%) [2]: 46%
Population Healthy Nuclei (%) [2]: 15%
Population Hoechst High Intensity Objects (%) [2]: 72%
Population Membrane Permeable-Phenotype (%) [2]: 13%
Population Mitochondria Different-Phenotype (%) [2]: 0%
Population Mitotic Cells (%) [2]: 32%
Population Normal (%) [2]: 27%
Population Pyknosed Nuclei (%) [2]: 38%
Population Tubulin-Different-Phenotype (%) [2]: 0%
Total Cell Count [2]: 352
Population Apoptotic (%) [3]: 60%
Population Fragmented Nuclei (%) [3]: 44%
Population Healthy Nuclei (%) [3]: 34%
Population Hoechst High Intensity Objects (%) [3]: 57%
Population Membrane Permeable-Phenotype (%) [3]: 0%
Population Mitotic Cells (%) [3]: 39%
Population Normal (%) [3]: 42%
Population Pyknosed Nuclei (%) [3]: 20%
Population Tubulin-Different-Phenotype (%) [3]: 6%
Total Cell Count [3]: 786
Population Apoptotic (%) [4]: 66%
Population Fragmented Nuclei (%) [4]: 54%
Population Healthy Nuclei (%) [4]: 32%
Population Hoechst High Intensity Objects (%) [4]: 61%
Population Membrane Permeable-Phenotype (%) [4]: 16%
Population Mitochondria Different-Phenotype (%) [4]: 4%
Population Mitotic Cells (%) [4]: 33%
Population Normal (%) [4]: 38%
Population Pyknosed Nuclei (%) [4]: 12%
Population Tubulin-Different-Phenotype (%) [4]: 8%
Total Cell Count [4]: 189
Population Apoptotic (%) [5]: 59%
Population Fragmented Nuclei (%) [5]: 32%
Population Healthy Nuclei (%) [5]: 13%
Population Hoechst High Intensity Objects (%) [5]: 74%
Population Membrane Permeable-Phenotype (%) [5]: 0%
Population Mitotic Cells (%) [5]: 40%
Population Normal (%) [5]: 25%
Population Pyknosed Nuclei (%) [5]: 53%
Population Tubulin-Different-Phenotype (%) [5]: 9%
Total Cell Count [5]: 594
Population Apoptotic (%) [6]: 62%
Population Fragmented Nuclei (%) [6]: 44%
Population Healthy Nuclei (%) [6]: 12%
Population Hoechst High Intensity Objects (%) [6]: 72%
Population Membrane Permeable-Phenotype (%) [6]: 16%
Population Mitochondria Different-Phenotype (%) [6]: 0%
Population Mitotic Cells (%) [6]: 37%
Population Normal (%) [6]: 27%
Population Pyknosed Nuclei (%) [6]: 43%
Population Tubulin-Different-Phenotype (%) [6]: 0%
Total Cell Count [6]: 339
Population Apoptotic (%) [7]: 51%
Population Fragmented Nuclei (%) [7]: 42%
Population Healthy Nuclei (%) [7]: 39%
Population Membrane Permeable-Phenotype (%) [7]: 2%
Population Mitochondria Different-Phenotype (%) [7]: 0%
Population Mitotic Cells (%) [7]: 48%
Population Pyknosed Nuclei (%) [7]: 18%
Population Tubulin-Different-Phenotype (%) [7]: 5%
Total Cell Count [7]: 734
Population Apoptotic (%) [8]: 60%
Population Fragmented Nuclei (%) [8]: 58%
Population Healthy Nuclei (%) [8]: 28%
Population Hoechst High Intensity Objects (%) [8]: 58%
Population Membrane Permeable-Phenotype (%) [8]: 28%
Population Mitochondria Different-Phenotype (%) [8]: 14%
Population Mitotic Cells (%) [8]: 40%
Population Normal (%) [8]: 41%
Population Pyknosed Nuclei (%) [8]: 13%
Population Tubulin-Different-Phenotype (%) [8]: 19%
Total Cell Count [8]: 177

Cc1c(-c2ccc(O)cc2)n(Cc2ccc(OCCN3CCCCCC3)cc2)c2ccc(O)cc12 [BAZEDOXIFENE]
Population Apoptotic (%) [1]: 69%
Population Fragmented Nuclei (%) [1]: 27%
Population Healthy Nuclei (%) [1]: 33%
Population Hoechst High Intensity Objects (%) [1]: 13%
Population Membrane Permeable-Phenotype (%) [1]: 16%
Population Mitochondria Different-Phenotype (%) [1]: 19%
Population Mitotic Cells (%) [1]: 30%
Population Normal (%) [1]: 86%
Population Pyknosed Nuclei (%) [1]: 39%
Population Tubulin-Different-Phenotype (%) [1]: 58%
Total Cell Count [1]: 106
Population Apoptotic (%) [2]: 0%
Population Fragmented Nuclei (%) [2]: 13%
Population Healthy Nuclei (%) [2]: 81%
Population Hoechst High Intensity Objects (%) [2]: 10%
Population Membrane Permeable-Phenotype (%) [2]: 5%
Population Mitochondria Different-Phenotype (%) [2]: 20%
Population Mitotic Cells (%) [2]: 100%
Population Normal (%) [2]: 89%
Population Pyknosed Nuclei (%) [2]: 4%
Population Tubulin-Different-Phenotype (%) [2]: 17%
Total Cell Count [2]: 48
Population Apoptotic (%) [3]: 72%
Population Fragmented Nuclei (%) [3]: 27%
Population Healthy Nuclei (%) [3]: 36%
Population Hoechst High Intensity Objects (%) [3]: 26%
Population Membrane Permeable-Phenotype (%) [3]: 12%
Population Mitochondria Different-Phenotype (%) [3]: 35%
Population Mitotic Cells (%) [3]: 27%
Population Normal (%) [3]: 73%
Population Pyknosed Nuclei (%) [3]: 36%
Population Tubulin-Different-Phenotype (%) [3]: 85%
Total Cell Count [3]: 149
Population Apoptotic (%) [4]: 60%
Population Fragmented Nuclei (%) [4]: 7%
Population Healthy Nuclei (%) [4]: 56%
Population Hoechst High Intensity Objects (%) [4]: 2%
Population Membrane Permeable-Phenotype (%) [4]: 26%
Population Mitochondria Different-Phenotype (%) [4]: 100%
Population Mitotic Cells (%) [4]: 40%
Population Normal (%) [4]: 97%
Population Tubulin-Different-Phenotype (%) [4]: 100%
Total Cell Count [4]: 42
Population Apoptotic (%) [5]: 80%
Population Fragmented Nuclei (%) [5]: 27%
Population Healthy Nuclei (%) [5]: 49%
Population Hoechst High Intensity Objects (%) [5]: 14%
Population Membrane Permeable-Phenotype (%) [5]: 22%
Population Mitochondria Different-Phenotype (%) [5]: 8%
Population Mitotic Cells (%) [5]: 19%
Population Normal (%) [5]: 85%
Population Pyknosed Nuclei (%) [5]: 23%
Population Tubulin-Different-Phenotype (%) [5]: 46%
Total Cell Count [5]: 106
Population Apoptotic (%) [6]: 11%
Population Fragmented Nuclei (%) [6]: 8%
Population Healthy Nuclei (%) [6]: 75%
Population Hoechst High Intensity Objects (%) [6]: 3%
Population Membrane Permeable-Phenotype (%) [6]: 2%
Population Mitochondria Different-Phenotype (%) [6]: 6%
Population Mitotic Cells (%) [6]: 88%
Population Normal (%) [6]: 96%
Population Pyknosed Nuclei (%) [6]: 15%
Population Tubulin-Different-Phenotype (%) [6]: 15%
Total Cell Count [6]: 60
Population Apoptotic (%) [7]: 62%
Population Fragmented Nuclei (%) [7]: 20%
Population Healthy Nuclei (%) [7]: 37%
Population Hoechst High Intensity Objects (%) [7]: 23%
Population Membrane Permeable-Phenotype (%) [7]: 12%
Population Mitochondria Different-Phenotype (%) [7]: 71%
Population Mitotic Cells (%) [7]: 37%
Population Normal (%) [7]: 76%
Population Pyknosed Nuclei (%) [7]: 41%
Population Tubulin-Different-Phenotype (%) [7]: 84%
Total Cell Count [7]: 134
Population Apoptotic (%) [8]: 68%
Population Fragmented Nuclei (%) [8]: 22%
Population Healthy Nuclei (%) [8]: 30%
Population Hoechst High Intensity Objects (%) [8]: 20%
Population Membrane Permeable-Phenotype (%) [8]: 75%
Population Mitochondria Different-Phenotype (%) [8]: 100%
Population Mitotic Cells (%) [8]: 31%
Population Normal (%) [8]: 80%
Population Pyknosed Nuclei (%) [8]: 47%
Population Tubulin-Different-Phenotype (%) [8]: 100%
Total Cell Count [8]: 50
Population Apoptotic (%) [9]: 50%
Population Fragmented Nuclei (%) [9]: 42%
Population Healthy Nuclei (%) [9]: 51%
Population Hoechst High Intensity Objects (%) [9]: 14%
Population Membrane Permeable-Phenotype (%) [9]: 26%
Population Mitochondria Different-Phenotype (%) [9]: 4%
Population Mitotic Cells (%) [9]: 50%
Population Normal (%) [9]: 85%
Population Pyknosed Nuclei (%) [9]: 6%
Population Tubulin-Different-Phenotype (%) [9]: 44%
Total Cell Count [9]: 115
Population Apoptotic (%) [10]: 75%
Population Fragmented Nuclei (%) [10]: 27%
Population Healthy Nuclei (%) [10]: 68%
Population Hoechst High Intensity Objects (%) [10]: 16%
Population Membrane Permeable-Phenotype (%) [10]: 15%
Population Mitochondria Different-Phenotype (%) [10]: 1%
Population Mitotic Cells (%) [10]: 25%
Population Normal (%) [10]: 83%
Population Pyknosed Nuclei (%) [10]: 3%
Population Tubulin-Different-Phenotype (%) [10]: 46%
Total Cell Count [10]: 123
Population Apoptotic (%) [11]: 85%
Population Fragmented Nuclei (%) [11]: 39%
Population Healthy Nuclei (%) [11]: 29%
Population Hoechst High Intensity Objects (%) [11]: 18%
Population Membrane Permeable-Phenotype (%) [11]: 33%
Population Mitochondria Different-Phenotype (%) [11]: 55%
Population Mitotic Cells (%) [11]: 14%
Population Normal (%) [11]: 81%
Population Pyknosed Nuclei (%) [11]: 30%
Population Tubulin-Different-Phenotype (%) [11]: 81%
Total Cell Count [11]: 112
Population Apoptotic (%) [12]: 83%
Population Fragmented Nuclei (%) [12]: 42%
Population Healthy Nuclei (%) [12]: 37%
Population Hoechst High Intensity Objects (%) [12]: 35%
Population Membrane Permeable-Phenotype (%) [12]: 21%
Population Mitochondria Different-Phenotype (%) [12]: 47%
Population Mitotic Cells (%) [12]: 16%
Population Normal (%) [12]: 64%
Population Pyknosed Nuclei (%) [12]: 19%
Population Tubulin-Different-Phenotype (%) [12]: 65%
Total Cell Count [12]: 95
